MC4R antag cAMP: MC4R antagonists of cAMP signaling, primary screen, cell-based, TR-FRET, antagonist arm of biased-ligand search; 0.48% of 360,000 active; MC4R-expressing cells, MTII-stimulated cAMP, LANCE TR-FRET; Melanocortin receptor 4 (Homo sapiens), P32245; inhibition, % at 6.5 µM;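 active = inhibition above its plate's cutoff, the mean of tested wells on that plate plus 3 SD, cut at about 29% in these data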
Target sequence (P32245 whole entry, looked up): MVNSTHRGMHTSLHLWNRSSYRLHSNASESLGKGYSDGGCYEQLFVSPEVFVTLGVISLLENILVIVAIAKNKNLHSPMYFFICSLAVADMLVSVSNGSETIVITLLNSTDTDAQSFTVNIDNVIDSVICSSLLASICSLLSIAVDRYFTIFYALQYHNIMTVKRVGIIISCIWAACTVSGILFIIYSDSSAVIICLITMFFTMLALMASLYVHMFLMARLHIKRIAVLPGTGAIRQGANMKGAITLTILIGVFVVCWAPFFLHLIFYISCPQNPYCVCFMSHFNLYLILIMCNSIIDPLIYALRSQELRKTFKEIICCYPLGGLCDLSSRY
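System – human MC4R-expressing U2OS cells · Also added – Melanotan II · Dosing – one concentration, 6.5 µM nominal · Timing – 30-min compound, 1-h challenge, 1-h detection, room temperature · Measured by – Eu-cAMP/anti-cAMP TR-FRET, emission 671 nm · Replicates – singlicate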
Rev-erbA mod: modulators of Rev-erb alpha DNA binding, primary screen, biochemical, FITC-DNA, fluorescence polarization, uHTS | Nuclear receptor subfamily 1 group D member 1 (Homo sapiens), P20393 | Rev-erbα–FITC-DNA binding, 90 min | activity, % at 10 µM | 0.79% of 370,000 active | AID 1259318, 2017;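 active = activity above about 14%, limit read from the data; passing the limit was not always enough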
NR2E3 ag-1: NR2E3 agonists in two-hybrid cells, primary screen, cell-based, luminescence, CHO-S, Gal4-NCOR/VP16-NR2E3; Photoreceptor-specific nuclear receptor (Homo sapiens), Q9Y5X4; luciferase; inhibition of corepressor binding, % at 3.98 µM; 0.35% of 360,000 active; AID 602229, 2012;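 active = inhibition above the mean of all tested compounds plus 3 SD, cut at about 70% in these data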;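 note: higher means lower luciferase signal from less NR2E3 corepressor binding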
NR2E3 ag-2: inhibitors of NR2E3-RetCOR corepressor binding, primary screen, NR2E3 agonist project, biochemical, TR-FRET, GST-NR2E3, biotin-RetCOR; 1536-well; inhibition of corepressor binding, % at 4.78 µM; 0.12% of 320,000 active; AID 2300, 2010;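 active = percent inhibition above the cutoff of mean plus 3 SD of all tested compounds, set per screening campaign, cut at about 20% in these data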
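System: GST-tagged NR2E3 plus biotinylated RetCOR corepressor; Amount: 1.35 nM GST-tagged NR2E3 final; Dosing: single nominal compound dose of 4.8 µM; Schedule: 5 h incubation at 4 °C; Technique: TR-FRET with europium anti-GST and streptavidin-D2, 340 nm excitation; Controls: biotin wells as high control, 0.6% DMSO wells as low control.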
MC4R ag barr: MC4R agonists recruiting beta-arrestin, primary screen, cell-based, luminescence, agonist arm of biased-ligand search. Melanocortin receptor 4 (Homo sapiens), P32245. U2OS MC4R beta-arrestin complementation; percent of melanotan II response, DMSO zero. activation, % at 8.9 µM. 0.98% of 360,000 active. AID 540308, 2011;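 active = activation above a per-plate cutoff, the mean activation of sample wells on that plate plus 3 SD, cut at about 8% in these data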
PG9 binder: binders of HIV-1 gp120 antibody PG9, primary screen, biochemical, TR-FRET | TR-FRET gp120-PG9 antibody binding | inhibition, % at 6.7 µM | 0.43% of 360,000 active | AID 624416, 2012; in the data active = inhibition above about 8.5%
A number is an active result. A selection: hits, their analogues and other compounds. The true share with any hit is near 2.7%.

How did Cn1ncc2c(NNC(=O)c3ccc(Cl)c(Cl)c3)ncnc21 do in these assays?
MC4R antag cAMP: inactive; Rev-erbA mod: inactive; NR2E3 ag-1: inactive; NR2E3 ag-2: inactive; MC4R ag barr: inactive; PG9 binder: inactive

Results for Cc1ccc(NC(=O)CSc2nc3c([nH]c4ccccc43)c(=O)n2C)cc1 ?
MC4R antag cAMP: inactive; Rev-erbA mod: inactive; NR2E3 ag-1: inactive; NR2E3 ag-2: inactive; MC4R ag barr: 16; PG9 binder: inactive

How did O=C(c1ccc(F)cc1)c1ccc(CN2C(=O)c3ccccc3C2=O)o1 do in these assays?
MC4R antag cAMP: inactive; Rev-erbA mod: inactive; NR2E3 ag-1: inactive; NR2E3 ag-2: inactive; MC4R ag barr: inactive; PG9 binder: inactive

Results for Cn1c(=O)[nH]c(=O)c2c1nc(SCCN1CCOCC1)n2CCCc1ccccc1 ?
MC4R antag cAMP: inactive; Rev-erbA mod: inactive; NR2E3 ag-1: inactive; NR2E3 ag-2: inactive; MC4R ag barr: inactive; PG9 binder: 19

What do the screens show for `Nn1c(COc2ccccc2)nc2ccccc2c1=O`?
MC4R antag cAMP: inactive; Rev-erbA mod: inactive; NR2E3 ag-1: inactive; NR2E3 ag-2: inactive; MC4R ag barr: inactive; PG9 binder: inactive

Results for Cc1cc(C(=O)Nc2sc3c(c2C#N)CCC(C)C3)cs1 (centres undefined) ?
MC4R antag cAMP: inactive; Rev-erbA mod: inactive; NR2E3 ag-1: inactive; NR2E3 ag-2: inactive; MC4R ag barr: 8.3; PG9 binder: inactive

Results for O=C(Cn1sc2ccccc2c1=O)NC12CC3CC(CC(C3)C1)C2 ?
MC4R antag cAMP: inactive; NR2E3 ag-1: inactive; NR2E3 ag-2: inactive; MC4R ag barr: inactive

Results for COc1c(Cl)cc(Cl)cc1C(=O)Nc1ccc(NC(=O)c2cccs2)cc1 ?
MC4R antag cAMP: inactive; Rev-erbA mod: inactive; NR2E3 ag-1: inactive; NR2E3 ag-2: inactive; MC4R ag barr: 9.7; PG9 binder: inactive

Results for CCN(CC(=O)Nc1ccc(NC(C)=O)cc1)C(=O)/C=C/c1cn(-c2ccccc2)nc1-c1ccc(F)cc1 ?
MC4R antag cAMP: inactive; Rev-erbA mod: inactive; NR2E3 ag-1: inactive; NR2E3 ag-2: inactive; MC4R ag barr: 8.4; PG9 binder: inactive

What do the screens show for `COc1cccc(-c2cc3nc(-c4ccccc4)cc(N4CCCC(O)C4)n3n2)c1` (centres undefined)?
MC4R antag cAMP: inactive; Rev-erbA mod: inactive; NR2E3 ag-1: inactive; NR2E3 ag-2: inactive; MC4R ag barr: inactive; PG9 binder: inactive

What do the screens show for `C[n+]1ccc(/C=C/c2ccc(Br)cc2)cc1`?
MC4R antag cAMP: inactive; Rev-erbA mod: inactive; NR2E3 ag-1: inactive; NR2E3 ag-2: inactive; MC4R ag barr: inactive; PG9 binder: inactive

How did CNC(=O)CSc1nc2cc(S(=O)(=O)Nc3ccc(OC)cc3)ccc2o1 do in these assays?
MC4R antag cAMP: inactive; Rev-erbA mod: inactive; NR2E3 ag-1: inactive; NR2E3 ag-2: inactive; MC4R ag barr: inactive; PG9 binder: inactive

How did O=C(c1ccccc1)c1cc(Cl)ccc1N1C(=O)C=CC1=O do in these assays?
MC4R antag cAMP: 58; Rev-erbA mod: inactive; NR2E3 ag-1: inactive; MC4R ag barr: inactive; PG9 binder: inactive

What do the screens show for `Cc1nn(CC(=O)OCC(=O)NCCc2ccc(S(N)(=O)=O)cc2)c(C)c1[N+](=O)[O-]`?
MC4R antag cAMP: inactive; Rev-erbA mod: inactive; NR2E3 ag-1: inactive; NR2E3 ag-2: inactive; MC4R ag barr: inactive; PG9 binder: inactive

How did COCCNC(=O)c1cccc2c(-c3cnn(C)c3)coc12 do in these assays?
MC4R antag cAMP: inactive; Rev-erbA mod: inactive; NR2E3 ag-1: inactive; MC4R ag barr: inactive; PG9 binder: inactive

How did COc1ccc(N(CCCN2C(=O)c3cccc4cccc(c34)C2=O)C(=O)c2cccnc2)cc1 do in these assays?
MC4R antag cAMP: inactive; Rev-erbA mod: inactive; NR2E3 ag-1: inactive; NR2E3 ag-2: inactive; MC4R ag barr: 11; PG9 binder: inactive

Assay outcomes from PubChem BioAssay.
